{"source": "ChEMBL document CHEMBL1138918", "about": "“Discovery of potent and orally available malonyl-CoA decarboxylase inhibitors as cardioprotective agents” (J Med Chem, 2006)", "key": {"[1]": {"organism": "Rattus norvegicus", "assay": "Increase in glucose oxidation rate in rat heart at 10 uM relative to control", "format": "functional", "how_it_was_run": "(§1)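 Isolated working rat hearts; glucose oxidation rate expressed as ratio of compound-treated to 0.05% DMSO vehicle control, n = 8 hearts; test concentration 10 µM, or 1 µM where stated.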"}, "[2]": {"organism": "Rattus norvegicus", "assay": "Cardioprotective activity in global ischemia-reperfusion rat model", "format": "functional, organism-based", "how_it_was_run": "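Isolated rat hearts perfused aerobically 30 min, then 30 min global no-flow ischemia and 60 min aerobic reperfusion; compound at 1 µM added to perfusate either before ischemia or at onset of reperfusion.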"}, "[3]": {"organism": "Rattus norvegicus", "assay": "Increase in glucose oxidation rate in rat heart at 1 uM relative to control", "format": "functional", "how_it_was_run": "as §1"}, "[4]": {"tested_on": "Rattus norvegicus", "assay": "Volume of distribution in Sprague-Dawley rat at 10 mg/kg, iv or po", "format": "ADME, organism-based", "design": "dose 10 mg/kg, route oral", "settings": "in vivo"}, "[5]": {"assay": "Half life in Sprague-Dawley rat at 10 mg/kg, iv", "format": "ADME, organism-based", "design": "dose 10 mg/kg, route intravenous", "settings": "in vivo"}, "[6]": {"assay": "Tmax in Sprague-Dawley rat at 10 mg/kg, po", "format": "ADME, organism-based", "design": "dose 10 mg/kg, route oral", "settings": "in vivo"}, "[7]": {"assay": "Cmax in Sprague-Dawley rat at 10 mg/kg, po", "format": "ADME, organism-based", "design": "dose 10 mg/kg, route oral", "settings": "in vivo"}, "[8]": {"assay": "Oral bioavailability in Sprague-Dawley rat at 10 mg/kg, iv and po", "format": "ADME, organism-based", "settings": "in vivo", "how_it_was_run": "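Rats dosed iv and po; F computed as ratio of dose-normalized oral to iv plasma AUC over the same time frame.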"}}, "note": "The source made the active and inactive calls. No cut-off for these calls is given here.", "data": [{"smiles": "CC(C)C[C@@H](CC(=O)OC(C)(C)C)NC(=O)C1=NOC(C(O)(C(F)(F)F)C(F)(F)F)C1", "note": "(stereo partly specified)", "values": [{"measurement": "Activity", "setting": "[1]", "result": 3.24, "unit": "%"}]}, {"smiles": "CCCCCC(C)NC(=O)C1=NOC(C(O)(C(F)(F)F)C(F)(F)F)C1", "note": "(stereo unspecified)", "values": [{"measurement": "Activity", "setting": "[1]", "result": 0.8, "unit": "%"}]}, {"smiles": "CC(C)CN(CC(C)C)C(=O)C1=NOC(C(O)(C(F)(F)F)C(F)(F)F)C1", "note": "(stereo unspecified)", "values": [{"measurement": "Activity", "setting": "[1]", "result": 2.11, "unit": "%"}]}, {"smiles": "CC(C)(C)OCCCNC(=O)C1=NOC(C(O)(C(F)(F)F)C(F)(F)F)C1", "note": "(stereo unspecified)", "values": [{"measurement": "Activity", "setting": "[1]", "result": 5.42, "unit": "%"}]}, {"smiles": "CC(C)CCCC(C)NC(=O)C1=NOC(C(O)(C(F)(F)F)C(F)(F)F)C1", "note": "(stereo unspecified)", "values": [{"measurement": "Activity", "setting": "[1]", "result": 1.26, "unit": "%"}]}, {"smiles": "CC(C)CC(CC(=O)OC(C)(C)C)NC(=O)C1=NOC(C(O)(C(F)(F)F)C(F)(F)F)C1", "note": "(stereo unspecified)", "values": [{"measurement": "Activity", "setting": "[1]", "result": 4.28, "unit": "%"}]}, {"smiles": "CC(CC(=O)OC(C)(C)C)NC(=O)C1=NOC(C(O)(C(F)(F)F)C(F)(F)F)C1", "note": "(stereo unspecified)", "values": [{"measurement": "Activity", "setting": "[2]", "result": "Active"}, {"measurement": "Activity", "setting": "[3]", "result": 3.07, "unit": "%"}, {"measurement": "Vss", "setting": "[4]", "result": 2.193, "unit": "L/kg"}, {"measurement": "Activity", "setting": "[1]", "result": 7.32, "unit": "%"}, {"measurement": "half-life", "setting": "[5]", "result": 2.3, "unit": "h"}, {"measurement": "Tmax", "setting": "[6]", "result": 0.5, "unit": "h"}, {"measurement": "Cmax", "setting": "[7]", "result": 2680, "unit": "ng/mL"}, {"measurement": "bioavailability", "setting": "[8]", "result": 74, "unit": "%"}]}, {"smiles": "C[C@@H](CC(=O)OC(C)(C)C)NC(=O)C1=NOC(C(O)(C(F)(F)F)C(F)(F)F)C1", "note": "(stereo partly specified)", "values": [{"measurement": "Activity", "setting": "[1]", "result": 5.01, "unit": "%"}]}, {"smiles": "CC(C)(C)OC(=O)CCNC(=O)C1=NOC(C(O)(C(F)(F)F)C(F)(F)F)C1", "note": "(stereo unspecified)", "values": [{"measurement": "Activity", "setting": "[1]", "result": 4.54, "unit": "%"}]}]}
